Screening results deposited in PubChem by The Scripps Research Institute Molecular Screening Center.
Hits are enriched below; roughly 0.75% of the tested compounds scored in any of these assays.
ARFGAP1 inh: inhibitors of rat ARFGAP1 GAP activity, primary screen, biochemical, fluorescence polarization, GDP tracer; ADP-ribosylation factor GTPase-activating protein 1 (Rattus norvegicus), Q62848; Arfgap1-stimulated ARF1 GTP hydrolysis, GDP FP detection; inhibition, % at 16.5 µM; actives 0.26% (n = 360,000); AID 651572, 2012;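 active = inhibition above a per-plate limit, mean inhibition of low control wells plus 3 SD, cut at about 25% in these data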
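system = rat Arfgap1 catalytic domain, aa 1-136 | technique = FP, GDP Alexa 633 tracer displaced from anti-GDP antibody, 620/688 nm | compound = one concentration, 16.5 µM, DMSO 1.26% | medium = HEPES-based buffer, pH 7.5 | timing = compound-enzyme preincubation 20 min, reaction 120 min, detection 60 min, 25 °C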
ASAP1 GAP inh: inhibitors of human ASAP1 ArfGAP activity, primary screen, biochemical, fluorescence polarization; ASAP1-stimulated ARF1 GTP hydrolysis, GDP FP detection; inhibition, % at 16.5 µM; actives 0.19% (n = 360,000); in the data active = inhibition above about 25%
Target sequence (Q9ULH1 325-724 limits assumed): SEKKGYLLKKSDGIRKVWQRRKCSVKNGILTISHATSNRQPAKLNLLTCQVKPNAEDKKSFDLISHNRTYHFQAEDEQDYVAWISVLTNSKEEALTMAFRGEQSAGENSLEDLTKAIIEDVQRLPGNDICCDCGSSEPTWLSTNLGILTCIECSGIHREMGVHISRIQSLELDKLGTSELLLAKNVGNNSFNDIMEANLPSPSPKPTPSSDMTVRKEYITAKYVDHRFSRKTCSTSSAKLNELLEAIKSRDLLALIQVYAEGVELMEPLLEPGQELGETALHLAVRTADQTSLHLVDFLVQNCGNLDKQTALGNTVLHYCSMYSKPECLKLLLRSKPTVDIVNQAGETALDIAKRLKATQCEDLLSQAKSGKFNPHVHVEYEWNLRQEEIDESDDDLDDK
ZTA counter: counter-screen for EBNA-1 inhibitors: inhibitors of Epstein-Barr virus ZTA | P03206 | ZTA-DNA binding, fluorescence polarization | inhibition, % at 11 µM | actives 0.15% (n = 320,000); in the data active = inhibition above about 33%
Target sequence (P03206 whole entry, looked up): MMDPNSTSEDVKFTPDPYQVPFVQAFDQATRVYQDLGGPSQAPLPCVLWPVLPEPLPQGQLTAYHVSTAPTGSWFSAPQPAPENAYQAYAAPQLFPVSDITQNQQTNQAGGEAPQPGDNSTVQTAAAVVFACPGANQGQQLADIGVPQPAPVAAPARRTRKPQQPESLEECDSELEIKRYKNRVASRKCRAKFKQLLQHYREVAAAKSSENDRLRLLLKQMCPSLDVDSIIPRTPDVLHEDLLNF
EBNA-1 inhibitor: EBNA-1 DNA-binding inhibitors, primary screen, biochemical, fluorescence polarization. inhibition, % at 14.8 µM. actives 0.34% (n = 300,000); in the data active = inhibition above about 28%
ASAP1 GAP conf: ASAP1 GAP activity inhibitors, confirmation, biochemical, fluorescence polarization, human, triplicate | ASAP1-stimulated Arf1 GTPase, GDP fluorescence polarization | inhibition, % at 16.5 µM | actives 37% (n = 620) | AID 624431, 2012 | shares compounds with ASAP1 GAP inh;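 active = mean inhibition over triplicates exceeds the hit threshold derived for the earlier primary screening run, cut at about 25% in these data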
Large screens that a line does not name were inactive (follow-up assays come after a bar, where shown).

COc1ccc(C2NN=C(c3c[nH]c4ccccc34)C2O)cc1 (configuration not stated)	none
C[C@@H]1CN([C@H](C)CO)S(=O)(=O)c2ccc(Br)cc2O[C@H]1CN(C)CC1CCOCC1	none (no result: ZTA counter, EBNA-1 inhibitor)
Cc1cc(-c2cc(NC(=O)Cc3c(C)[nH]c4ccccc34)ccc2Nc2cccnc2)ccc1F	none (no result: ZTA counter, EBNA-1 inhibitor)
COc1cc(/C=N/NC(=O)c2ccc3c(c2)OCO3)ccc1O	none (no result: ZTA counter, EBNA-1 inhibitor)
Cc1nn(-c2ccccc2)c(N2CCCC2)c1/C=N/NC(=S)Nc1ccc(F)cc1	ASAP1 GAP inh 27.0 | ASAP1 GAP conf inactive
COC(=O)[C@]12C[C@H](CC(=O)NCc3cccc4ccccc34)C(=O)N(Cc3ccccc3)C1=C[C@H](C1CCCC1)O[C@@H]2C	none (no result: ZTA counter, EBNA-1 inhibitor)
CC(C)C[C@H]1COc2ccc(Cl)cc2S(=O)(=O)N1	none (no result: ZTA counter, EBNA-1 inhibitor)
CC(c1ccccc1)N1C(=O)c2cccnc2C1=O (configuration not stated)	none
Cn1cc(SCC(=O)NC2CCCC2)c2ccccc21	none
CC(=O)Nc1ccc(Sc2ccc([N+](=O)[O-])o2)cc1	ASAP1 GAP inh 30.9 (no result: ZTA counter, EBNA-1 inhibitor) | ASAP1 GAP conf inactive
O=C1CCn2c1c(O)c1ccccc1c2=O	ASAP1 GAP inh 37.3 (no result: ZTA counter, EBNA-1 inhibitor) | ASAP1 GAP conf inactive
COc1ccc(Cn2c(C)c(CC(=O)Nc3ccc(Oc4cccnc4)c(C)c3)c3ccccc32)cc1	none (no result: ZTA counter, EBNA-1 inhibitor)
COc1ccc(NC(=O)OC[C@@H]2CSCCS(=O)(=O)N2)cc1	none (no result: ZTA counter, EBNA-1 inhibitor)
COc1ccc(/C=C2/Sc3ccc(C(=O)NCCCN4CCOCC4)cc3NC2=O)cc1OC	ASAP1 GAP inh 31.9 | ASAP1 GAP conf 89.4
COC(=O)c1ccccc1NC1=C/C(=N\S(=O)(=O)c2cccs2)c2ccccc2C1=O	ASAP1 GAP inh 35.4 | ASAP1 GAP conf inactive
Cn1cc(SCC(=O)NC2CCCCC2)c2ccccc21	ASAP1 GAP inh 26.7 | ASAP1 GAP conf inactive
COc1ccc(-n2c3nc4ccccc4nc3c3c(=N)oc(C)nc32)cc1	ASAP1 GAP inh 29.6 | ASAP1 GAP conf inactive
COc1cc(N/C(=C\C(=O)c2ccccc2)c2ccccc2)ccc1Cl	none (no result: ZTA counter, EBNA-1 inhibitor)
CCCOc1ccc(C(=O)Nc2ccc(S(=O)(=O)N3CCN(C)CC3)cc2)cc1	none
CCCN1Cc2cccc(C(=O)NC(CC(=O)OCC)c3ccc(C)cc3)c2C1=O (configuration not stated)	none
COc1cc2cc(C(=O)N/N=C/c3ccccc3Cl)[nH]c2cc1OC	ASAP1 GAP inh 27.6 | ASAP1 GAP conf 53.4
O=C(CCC(=O)NNC(=O)COc1ccccc1)NCc1ccccc1	none (no result: ARFGAP1 inh, ASAP1 GAP inh)
Cc1ccc(C(=O)N(C)[C@H]2C[C@H]3c4[nH]c5c(-c6ccccc6)cccc5c4CCN3C(=O)[C@H]2[C@H](C)O)cc1	none (no result: ZTA counter, EBNA-1 inhibitor)
Cc1ccc(S(=O)(=O)NCCNc2ccc([N+](=O)[O-])cc2)cc1	ASAP1 GAP inh 28.7 | ASAP1 GAP conf inactive
N#C/C(=C\c1ccc([N+](=O)[O-])o1)c1nc2ccccc2[nH]1	ASAP1 GAP inh 29.2 | ASAP1 GAP conf inactive
CC(C)C(OC(=O)c1cc2c(s1)CCCCC2)C(=O)NC(N)=O (configuration not stated)	none
Cc1ccc(CNC(=O)C2CCCN(S(=O)(=O)c3ccc(F)cc3)C2)cc1 (configuration not stated)	none (no result: ZTA counter, EBNA-1 inhibitor)
Cc1ccc(Nc2cc(C)c3c(O)cccc3n2)cc1C	ASAP1 GAP inh 29.9 | ASAP1 GAP conf inactive
C/C=C(/C)C(=O)O[C@@H]1[C@H](OC(=O)C=C(C)C)c2c(ccc3ccc(=O)oc23)OC1(C)C	ASAP1 GAP inh 26.1 | ASAP1 GAP conf inactive
CC1CCCCN1C(=O)COC(=O)c1cc([N+](=O)[O-])ccc1N1CCOCC1 (configuration not stated)	ASAP1 GAP inh 29.4 | ASAP1 GAP conf inactive
Cc1cccc(/C=C2/Sc3ccc(C(=O)NCCCN4CCOCC4)cc3NC2=O)c1	none
COc1cc2cnc(-c3ccccc3)cc2cc1OC	none (no result: ZTA counter, EBNA-1 inhibitor)
Nc1[nH]c(C(=O)c2ccccc2)c(-c2ccc(Br)cc2)c1C(=O)c1ccccc1	none (no result: ZTA counter, EBNA-1 inhibitor)
CCOC(=O)C1CCN(c2nc(C)cc(C)c2C#N)CC1	none
C=CC[C@@H](CC(=O)N[C@@H](CO)Cc1ccccc1)C(=O)N[C@H](COC(=O)[C@@H](CC=C)Cc1ccc(F)cc1)Cc1c[nH]c2ccccc12	ASAP1 GAP inh 31.9 (no result: ZTA counter, EBNA-1 inhibitor) | ASAP1 GAP conf inactive
C[C@H]1CCCCO[C@@H](CN(C)CC2CC2)[C@@H](C)CN([C@@H](C)CO)C(=O)c2cc(NS(=O)(=O)c3ccccc3)ccc2O1	none (no result: ZTA counter, EBNA-1 inhibitor)
O=c1c2ccccc2sn1-c1ccc(S(=O)(=O)N2CCCCC2)cc1	ASAP1 GAP inh 25.3 | ASAP1 GAP conf inactive
COc1nccc(Nc2ccccc2)c1C#N	ASAP1 GAP inh 28.4 | ASAP1 GAP conf inactive
Cc1ccc(-c2csc3ncn(Cc4ccc(C(=O)O)cc4)c(=O)c23)cc1C	none
COc1ccc(C2=Nn3c(nnc3-c3ccccc3Cl)SC2)cc1OC1CCOC1 (configuration not stated)	none (no result: ZTA counter, EBNA-1 inhibitor)
COc1ccc(C(=O)Nc2ccc(Cl)cc2C(=O)NCc2ccco2)cc1	ASAP1 GAP inh 27.2 | ASAP1 GAP conf inactive
CNC(=S)N(CCc1c(C)[nH]c2ccc(C)cc12)Cc1cccs1	ASAP1 GAP inh 26.1 | ASAP1 GAP conf inactive
O=C(N[C@H](C(=O)N1CCC[C@H]1C(=O)NC1CCCC1)C1CCCCC1)c1ccc(Cl)cc1Cl	none (no result: ZTA counter, EBNA-1 inhibitor)
Cc1cc(Br)c2nc(-c3ccc(Cl)cc3)c(Cc3cccc(Cl)c3)n2c1	none (no result: ZTA counter, EBNA-1 inhibitor)
Cc1ccc(-n2c(=O)cc(N3CC(C)CC(C)C3)[nH]c2=O)cc1 (configuration not stated)	none
COC(=O)Cc1c(C)c2ccc(OCC(C)=O)c(C)c2oc1=O	none
O=C(COC(=O)C1CC2CCCC(C1)C2=O)NC1CCCCC1 (configuration not stated)	ASAP1 GAP inh 25.8 (no result: EBNA-1 inhibitor) | ASAP1 GAP conf inactive
CCOc1ccc(NC(=O)C2CCCN(S(=O)(=O)c3ccc4c(c3)CC(C)N4C(C)=O)C2)cc1 (configuration not stated)	none
O=C(COC(=O)c1cnccn1)NC1CCCc2ccccc21 (configuration not stated)	ASAP1 GAP inh 47.8 (no result: ZTA counter, EBNA-1 inhibitor) | ASAP1 GAP conf inactive
Cc1cccnc1C1=NOC(Cc2ccccc2)C(=O)N1Cc1ccccc1F (configuration not stated)	ASAP1 GAP inh 26.3 (no result: ZTA counter, EBNA-1 inhibitor) | ASAP1 GAP conf inactive
O=C(c1ccco1)[C@@H]1[C@@H]2C(=O)N(c3ccc(F)cc3)C(=O)[C@@H]2C2c3ccccc3C=CN21 (some centres not stated)	ASAP1 GAP inh 25.5 | ASAP1 GAP conf inactive
CCOC(=O)C1CCN(c2nc(N)c3c(N)nc(SCC(=O)O)cc3c2C#N)CC1	ARFGAP1 inh 38.5, ASAP1 GAP inh 40.7 (no result: ZTA counter, EBNA-1 inhibitor) | ASAP1 GAP conf 25.2
O=S1(=O)N[C@H](Cc2ccccc2)COc2cccc(NCCO)c21	none (no result: ZTA counter, EBNA-1 inhibitor)
COc1ccc(/C=N/NC(=O)c2cc(-c3ccc4c(c3)OCO4)n[nH]2)cc1OC	ASAP1 GAP inh 26.0 | ASAP1 GAP conf 33.7
S=c1[nH]nc(Cc2cccs2)n1-c1ccccc1Cl	ASAP1 GAP inh 25.8 | ASAP1 GAP conf inactive
